Consider 21 compounds from ChEMBL document CHEMBL4024710, “Discovery of novel 1,2,3,4-tetrahydrobenzo[4, 5]thieno[2, 3-c]pyridine derivatives as potent and selective CYP17 inhibitors” (Eur J Med Chem, 2017).

Some results are limits rather than exact numbers.

For this assay, the target named is T1, Steroid 17-alpha-hydroxylase/17,20 lyase (Rattus norvegicus, UniProt P11715).
T1 sequence (P11715 whole entry): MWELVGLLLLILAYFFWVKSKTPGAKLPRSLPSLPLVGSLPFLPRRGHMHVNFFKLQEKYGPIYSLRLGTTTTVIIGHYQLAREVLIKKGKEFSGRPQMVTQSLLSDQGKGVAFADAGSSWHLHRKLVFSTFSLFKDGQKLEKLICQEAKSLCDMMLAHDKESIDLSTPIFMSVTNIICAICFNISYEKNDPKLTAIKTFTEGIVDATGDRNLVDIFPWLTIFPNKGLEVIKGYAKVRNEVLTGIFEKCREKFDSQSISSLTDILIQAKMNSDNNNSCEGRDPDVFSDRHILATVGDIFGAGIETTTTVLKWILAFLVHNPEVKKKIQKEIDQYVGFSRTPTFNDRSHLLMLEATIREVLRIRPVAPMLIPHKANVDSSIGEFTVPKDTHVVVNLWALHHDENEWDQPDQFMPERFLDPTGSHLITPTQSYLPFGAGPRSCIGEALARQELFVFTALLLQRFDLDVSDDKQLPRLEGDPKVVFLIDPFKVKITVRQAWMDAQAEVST
The assay can be described thus: Inhibition of CYP17 in Sprague-Dawley rat testes microsomes using 17-alpha hydroxyprogesterone as substrate and NADPH as cofactor pretreated for 5 mins followed by substrate and cofactor addition after 60 mins by LC/Ms analysis. Also noted: species or system Testis. The gist of the method:
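Rat testis microsomes from male SD rats weighing 220–250 g, prepared at 4 °C by differential centrifugation (9000 g, then 105,000 g pellet). 2 µg protein in 0.05 M phosphate pH 7.5 preincubated with inhibitor 5 min at 25 °C. Started with 10 µM 17α-hydroxyprogesterone plus 4.2 mM NADPH, 60 min at 25 °C, stopped with methanol. Androstenedione measured by LC/MS; IC50 is the mean of at least three experiments.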

By IC50 is commonly meant the concentration that inhibits the measured activity by half. With `N#Cc1ccc2sc3c(c2c1)CCN(Cc1cccnc1)C3`, the half-maximal inhibitory concentration (IC50) was determined as 257 nM. In the case of `Fc1ccc2sc3c(c2c1)CCN(Cc1cnccc1-c1ccccc1)C3` it was over 1000 nM; in that of `Fc1ccc2sc3c(c2c1)CCN(Cc1cncnc1)C3`, 80.6 nM. Consider `Cc1cncc(CN2CCc3c(sc4ccc(F)cc34)C2)c1`, for which the IC50 was 121 nM.

Take `CNC(=O)c1ccc2sc3c(c2c1)CCN(Cc1cccnc1)C3`: the IC50 was over 1000 nM.

Turning to `Cc1ccc2sc3c(c2c1)CCN(Cc1cccnc1)C3`, the 50% inhibitory concentration (IC50) was 257 nM.

For the compound `C=C(C)c1ccncc1CN1CCc2c(sc3ccc(F)cc23)C1`, the 50% inhibitory concentration (IC50) worked out at 980 nM. Then `Clc1ccc2sc3c(c2c1)CCN(Cc1cccnc1)C3`, with 449 nM. Then `CC1(C)OB(c2ccc3sc4c(c3c2)CCN(Cc2cccnc2)C4)OC1(C)C`, with 115 nM. Then `c1cncc(CN2CCc3c([nH]c4ccccc34)C2)c1`, with 229 nM; and `Fc1ccc2sc3c(c2c1)CCN(Cc1cnccc1C1CC1)C3`, with 61.1 nM. On to `Fc1ccc2sc3c(c2c1)CCN(Cc1ccncc1)C3`, for which the IC50 was over 1000 nM. In the case of `Fc1ccc2sc3c(c2c1)CCN(Cc1cnccc1Br)C3` it was 75.8 nM. In the case of `COc1ccc2sc3c(c2c1)CCN(Cc1cccnc1)C3` it was over 1000 nM; in that of `Brc1ccc2sc3c(c2c1)CCN(Cc1cccnc1)C3`, 517 nM; in that of `CC(C)c1ccncc1CN1CCc2c(sc3ccc(F)cc23)C1`, 535 nM.

`O=C(c1cccnc1)N1CCc2c(sc3ccc(F)cc23)C1`: the IC50 is over 1000 nM. Then `CC(C)(C)OC(=O)Nc1ccc2sc3c(c2c1)CCN(Cc1cccnc1)C3`, with over 1000 nM; and `Fc1ccc2sc3c(c2c1)CCN(Cc1cncc2ccccc12)C3`, with 390 nM. Turning to `CC(=O)Nc1ccc2sc3c(c2c1)CCN(Cc1cccnc1)C3`, the half-inhibitory concentration (IC50) was over 1000 nM. Then `c1cncc(CN2CCc3c(sc4ccccc34)C2)c1`, with 28.1 to 54.9 nM.
